According to paper PMC8366898 (European journal of medicinal chemistry, 2018):
Values after ≈ are worked out from the molar mass of the structure shown. “Also recorded” adds a separate entry of the source. Where two headings read alike, the source gives them in different places.

Assays:
[1] = tested on: S. aureus; test: MIC, whole cell growth inhibition dose response; format: cell-based, Staphylococcus aureus; conditions: for MIC: Staphylococcus aureus, MRSA
[2] = SPR binding of peptides on immobilized liposomes; conditions: POPC lipid systems, 100 μM peptide
[3] = tested on: five bacterial pathogens; test: Bacterial growth inhibition at single concentration, whole panel; format: cell-based; conditions: 32 μg/mL, in words
[4] = tested on: A. baumannii; test: Bacterial growth inhibition at single concentration; format: cell-based, Acinetobacter baumannii; conditions: 32 μg/mL (15–17 μM), OD600, 18 h
[5] = tested on: S. aureus; test: as above; format: cell-based, Staphylococcus aureus; conditions: 32 μg/mL (15–17 μM), OD600, 18 h; in words
[6] = Liposome leakage; conditions: 20 μM peptide, CF dequenching
Procedure, shortened: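 Vesicles: 5 mg DOPC in chloroform, dried under N2, then freeze-dried 2 h to remove residual solvent. The lipid was redissolved in diethyl ether and hydrated in 10 mM HEPES, 100 mM KCl, pH 7.4, containing 50 mM carboxyfluorescein (quenching level). Peptide at 20 μM was mixed with vesicles for 3 min equilibration. Release was followed as the fluorescence dequenching rate.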

[7] = tested on: A. baumannii; test: MIC, whole cell growth inhibition dose response; format: cell-based, Acinetobacter baumannii; conditions: polystyrene 96-well plate, n=2
[8] = tested on: K. pneumoniae; test: MIC, whole cell growth inhibition dose response; format: cell-based, Klebsiella pneumoniae; conditions: n=2
[9] = tested on: E. coli; test: MIC, whole cell growth inhibition dose response; format: cell-based, Escherichia coli; conditions: n=2
[10] = non-binding surface 96-well plate

## CN[C@H](CC(C)C)C(=O)N[C@H]1C(=O)N[C@@H](CC(N)=O)C(=O)N[C@H]2C(=O)N[C@H]3C(=O)N[C@H](C(=O)N[C@H](C(=O)O)c4cc(O)cc(O)c4-c4cc3ccc4O)[C@H](O)c3ccc(c(Cl)c3)Oc3cc2cc(c3O[C@@H]2O[C@H](CO)[C@@H](O)[C@H](O)[C@H]2O[C@H]2C[C@](C)(N)[C@H](O)[C@H](C)O2)Oc2ccc(cc2Cl)[C@H]1O [Vancomycin]
[1]; read-out: MIC S. aureus MRSA NBS plate
  MIC: 2 µg/mL (≈ 1.38 µM)
[1]; read-out: MIC S. aureus MRSA PS plate
  MIC: 2 µg/mL (≈ 1.38 µM)

## Ac-(AzPro-Pro)8-NHCH2CH2OH [Peptide 2]
[2]
  SPR binding response: showed some binding response
[3]
  antibacterial activity (growth inhibition) over the bacterial panel: considerable loss of activity

## Boc-(Pro-AzPro)4-H [Peptide 22]
[3]
  antibacterial activity (growth inhibition) over the bacterial panel: little inhibition

## Boc-(Pro-AzPro)8-Cbz [Peptide 10]
[2]
  SPR binding response: showed some binding response

## Boc-(Pro-AzPro)8-H.HCl [Peptide 17]
[4]
  A. baumannii growth inhibition: some activity
[5]
  S. aureus growth inhibition: some activity

## Cbz-(AzPro-Pro)4-OH [Peptide 19]
[3]
  antibacterial activity (growth inhibition) over the bacterial panel: little inhibition

## Cbz-(AzPro-Pro)4-O^tBu [Peptide 18]
[3]
  antibacterial activity (growth inhibition) over the bacterial panel: little inhibition

## Cbz-(AzPro-Pro)8-(N-Methyl AzPro) [Peptide 13]
[3]
  antibacterial activity (growth inhibition) over the bacterial panel: highest activity

## Cbz-(AzPro-Pro)8-NHCH2CH2OH [Peptide 1]
[4]
  A. baumannii growth inhibition: 38%
[2]
  SPR binding response: showed some binding response
[6]
  DOPC liposome leakage: 13%
[3]
  antibacterial activity (growth inhibition) over the bacterial panel: highest activity

## Cbz-(AzPro-Pro)8-OH [Peptide 14]
[3]
  antibacterial activity (growth inhibition) over the bacterial panel: considerable loss of activity; also recorded: largely abolishes all activity

## Cbz-(AzPro-Pro)8-O^tBu [Peptide 8]
[2]
  SPR binding response: showed some binding response
[3]
  antibacterial activity (growth inhibition) over the bacterial panel: highest activity

## Cbz-(AzPro-Pro)16-O^tBu [Peptide 11]
[3]
  antibacterial activity (growth inhibition) over the bacterial panel: considerable loss of activity; also recorded: drastic loss in activity

## Colistin
[1]; non-binding surface 96-well plate, n=2
  MIC S. aureus MRSA NBS plate: >32 µg/mL
[1]; polystyrene 96-well plate, n=2
  MIC S. aureus MRSA PS plate: >32 µg/mL
[7]
  MIC A. baumannii Type PS plate: 1 µg/mL
[8]; [10]
  MIC K. pneumoniae MDR NBS plate: 0.06 µg/mL
[8]; polystyrene 96-well plate
  MIC K. pneumoniae MDR PS plate: 0.25 µg/mL
[9]; [10]
  MIC E. coli FDA Control NBS plate: 0.016 µg/mL
[9]; polystyrene 96-well plate
  MIC E. coli FDA Control PS plate: 0.125 µg/mL

## Formyl-(AzPro-Pro)6-NHCH2CH2OH [Peptide 6]
[3]
  antibacterial activity (growth inhibition) over the bacterial panel: largely abolishes all activity

## Formyl-(AzPro-Pro)7-NHCH2CH2OH [Peptide 5]
[3]
  antibacterial activity (growth inhibition) over the bacterial panel: largely abolishes all activity

## H-(AzPro-Pro)4-O^tBu [Peptide 20]
[3]
  antibacterial activity (growth inhibition) over the bacterial panel: largely abolishes all activity

## H-(AzPro-Pro)8-NHCH2CH2OH [Peptide 4]
[3]
  antibacterial activity (growth inhibition) over the bacterial panel: considerable loss of activity

## H-(Pro-AzPro)8-H [Peptide 9]
[3]
  antibacterial activity (growth inhibition) over the bacterial panel: highest activity

## HCl. H-(Pro-AzPro)8-Cbz [Peptide 16]
[4]
  A. baumannii growth inhibition: some activity
[5]
  S. aureus growth inhibition: some activity

## HCl.H-(Pro-AzPro)4-Cbz [Peptide 23]
[3]
  antibacterial activity (growth inhibition) over the bacterial panel: little inhibition
